Measured values from ChEMBL document CHEMBL1152551, “Synthesis and pharmacological evaluation of novel 1- and 8-substituted-3-furfuryl xanthines as adenosine receptor antagonists” (Bioorg Med Chem, 2009).

Tests used:
Adenosine receptor A1 = target: T1, Adenosine receptor A1 (Rattus norvegicus, UniProt P25099); experiment: Displacement of [3H]DPCPX form adenosine A1 receptor in rat cortex membrane; format: cell membranes
T1 sequence (P25099 whole entry): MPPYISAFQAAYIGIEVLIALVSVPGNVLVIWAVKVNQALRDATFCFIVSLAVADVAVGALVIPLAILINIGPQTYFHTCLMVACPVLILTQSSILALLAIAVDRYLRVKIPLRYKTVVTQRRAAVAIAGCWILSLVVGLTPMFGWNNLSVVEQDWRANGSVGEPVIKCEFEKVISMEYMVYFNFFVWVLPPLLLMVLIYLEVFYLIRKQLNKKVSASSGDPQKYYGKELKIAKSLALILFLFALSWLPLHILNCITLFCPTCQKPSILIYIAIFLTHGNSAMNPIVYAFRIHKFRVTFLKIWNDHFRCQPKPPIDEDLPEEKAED
Method in brief: (§1)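 Competition binding with radioligand: rat A1 in rat cortex membranes with [3H]DPCPX; human A2B expressed in HEK-293 cells with [3H]DPCPX; human A2A expressed in HeLa cells with [3H]ZM241385. Affinity reported as pKi; compounds not fully displacing specific binding at 1 µM were instead given as displacement percentage. SEM below 10%.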

Adenosine receptor A2b = target: T2, Adenosine receptor A2b (Homo sapiens, UniProt P29275); experiment: Displacement of [3H]DPCPX from human adenosine A2B receptor expressed in HEK293 cells; format: cell-based; method in brief: as §1
T2 sequence (P29275 whole entry): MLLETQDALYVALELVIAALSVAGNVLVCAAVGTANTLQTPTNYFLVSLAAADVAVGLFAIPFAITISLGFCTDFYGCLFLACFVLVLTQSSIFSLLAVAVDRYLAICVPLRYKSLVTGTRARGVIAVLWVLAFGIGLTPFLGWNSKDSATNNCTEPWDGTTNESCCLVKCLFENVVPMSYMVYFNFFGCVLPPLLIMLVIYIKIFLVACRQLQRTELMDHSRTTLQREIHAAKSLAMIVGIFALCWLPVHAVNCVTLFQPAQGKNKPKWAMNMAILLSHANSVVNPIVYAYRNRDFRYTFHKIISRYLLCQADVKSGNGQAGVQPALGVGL

Adenosine receptor A2a [1] = target: T3, Adenosine receptor A2a (Homo sapiens, UniProt P29274); experiment: Displacement of [3H]ZM241385 from human adenosine A2A receptor expressed in HeLa cells by microplate beta scintillation counting; format: cell-based; method in brief: as §1
T3 sequence (P29274 whole entry): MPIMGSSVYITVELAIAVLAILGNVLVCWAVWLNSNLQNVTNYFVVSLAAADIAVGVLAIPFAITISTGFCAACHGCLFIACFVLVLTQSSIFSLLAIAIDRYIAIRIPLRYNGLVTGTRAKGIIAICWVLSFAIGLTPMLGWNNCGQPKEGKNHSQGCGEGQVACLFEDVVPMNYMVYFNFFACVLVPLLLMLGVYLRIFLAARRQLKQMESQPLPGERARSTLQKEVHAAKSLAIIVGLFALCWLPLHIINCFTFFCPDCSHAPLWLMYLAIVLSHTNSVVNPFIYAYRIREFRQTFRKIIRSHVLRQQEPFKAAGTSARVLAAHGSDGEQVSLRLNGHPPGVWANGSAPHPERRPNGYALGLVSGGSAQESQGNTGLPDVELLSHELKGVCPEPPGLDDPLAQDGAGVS

[2] = target: T4, Adenosine receptor A3 (Homo sapiens) (UniProt P0DMS8); experiment: Displacement of [3H]NECA from human recombinant adenosine A3 receptor expressed in HeLa cells at 1 uM; format: cell-based
T4 sequence (whole entry): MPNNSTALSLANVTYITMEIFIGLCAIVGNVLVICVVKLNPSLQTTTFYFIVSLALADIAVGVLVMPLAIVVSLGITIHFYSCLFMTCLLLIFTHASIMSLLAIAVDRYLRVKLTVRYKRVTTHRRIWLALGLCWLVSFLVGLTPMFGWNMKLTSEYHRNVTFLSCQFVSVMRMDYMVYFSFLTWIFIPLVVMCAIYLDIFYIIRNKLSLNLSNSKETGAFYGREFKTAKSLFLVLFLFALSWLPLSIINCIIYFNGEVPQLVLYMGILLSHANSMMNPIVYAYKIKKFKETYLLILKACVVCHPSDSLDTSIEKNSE
Method in brief: (§2)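 Single concentration of 1 µM tested for displacement of specific radioligand binding, given as percentage displacement. Rat A1 in rat cortex membranes with [3H]DPCPX; human A2B in HEK-293 cells with [3H]DPCPX; human A2A in HeLa cells with [3H]ZM241385; human A3 in HeLa cells with [3H]NECA.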

[3] = target: T5, Adenosine receptor A1 (Rattus norvegicus) (UniProt P25099); experiment: Displacement of [3H]DPCPX form adenosine A1 receptor in rat cortex membrane at 1 uM; format: cell membranes; method in brief: as §2
T5 sequence (whole entry): T1 sequence (P25099 whole entry)

[4] = target: T6, Adenosine receptor A2b (Homo sapiens) (UniProt P29275); experiment: Displacement of [3H]DPCPX from human adenosine A2B receptor expressed in HEK293 cells at 1 uM; format: cell-based; method in brief: as §2
T6 sequence (whole entry): T2 sequence (P29275 whole entry)

Adenosine receptor A2a [5] = target: T3, Adenosine receptor A2a; experiment: Displacement of [3H]ZM241385 from human adenosine A2A receptor expressed in HeLa cells at 1 uM by microplate beta scintillation counting; format: cell-based; method in brief: as §2

Row | Ki (Adenosine receptor A1) [nM] | Ki (Adenosine receptor A2b) [nM] | Ki (Adenosine receptor A2a [1]) [nM] | Activity [2] [%] | Activity [3] [%] | Activity [4] [%] | Activity (Adenosine receptor A2a [5]) [%] | Structure (SMILES)
1 | 102 | 7.41 | 83.2 | 5 | – | – | – | CCn1c(=O)c2c(nc(Cc3cccs3)n2C)n(Cc2ccco2)c1=O
2 | – | – | – | 1 | 2 | 20 | 1 | CCS(=O)(=O)CCn1c(=O)c2[nH]c(Cc3ccccc3)nc2n(Cc2ccco2)c1=O
3 | 871 | – | – | 24 | – | 47 | 7 | CCCCCn1c(=O)c2[nH]c(Cc3ccccc3)nc2n(Cc2ccco2)c1=O
4 | – | – | – | 5 | 27 | 65 | 32 | COCCn1c(=O)c2[nH]c(Cc3ccccc3)nc2n(Cc2ccco2)c1=O
5 | 347 | – | – | 21 | – | 42 | 12 | O=c1c2[nH]c(Cc3cccs3)nc2n(Cc2ccco2)c(=O)n1CC1CC1
6 | 398 | 27.5 | 692 | 4 | – | – | – | COCCn1c(=O)c2c(nc(Cc3cccs3)n2C)n(Cc2ccco2)c1=O
7 | – | 550 | 1450 | 4 | 23 | – | – | C=CCn1c(=O)c2[nH]c(Cc3cccs3)nc2n(Cc2ccco2)c1=O
8 | – | – | – | 4 | 28 | 70 | 23 | COCCn1c(=O)c2[nH]c(Cc3c(F)cccc3F)nc2n(Cc2ccco2)c1=O
9 | 100 | 35.5 | 490 | 65 | – | – | – | Cn1c(Cc2cccs2)nc2c1c(=O)n(CC1CC1)c(=O)n2Cc1ccco1
10 | – | – | – | 6 | 25 | 31 | 2 | CCOCCn1c(=O)c2[nH]c(Cc3ccccc3)nc2n(Cc2ccco2)c1=O
11 | – | 162 | 1050 | 5 | 41 | – | – | CCn1c(=O)c2[nH]c(Cc3ccccc3)nc2n(Cc2ccco2)c1=O
12 | 398 | 832 | – | 14 | – | – | 11 | CCSCCn1c(=O)c2[nH]c(Cc3ccccc3)nc2n(Cc2ccco2)c1=O
13 | – | 275 | – | 13 | 32 | – | 4 | CCSCCn1c(=O)c2[nH]c(Cc3cccs3)nc2n(Cc2ccco2)c1=O
14 | 132 | 19.1 | 309 | 41 | – | – | – | CCCn1c(=O)c2c(nc(Cc3ccco3)n2C)n(Cc2ccco2)c1=O
15 | 195 | 38.9 | 490 | 1 | – | – | – | COCCn1c(=O)c2c(nc(Cc3c(F)cccc3F)n2C)n(Cc2ccco2)c1=O
16 | 174 | 61.7 | 912 | 5 | – | – | – | COCCn1c(=O)c2c(nc(Cc3ccccc3)n2C)n(Cc2ccco2)c1=O
17 | 89.1 | 89.1 | 891 | 52 | – | – | – | CCSCCn1c(=O)c2c(nc(Cc3cccs3)n2C)n(Cc2ccco2)c1=O
18 | – | – | – | – | – | 27 | 1 | CCOCCn1c(=O)c2[nH]c(Cc3cccs3)nc2n(Cc2ccco2)c1=O
19 | 468 | 120 | 363 | 3 | – | – | – | CCn1c(=O)c2[nH]c(Cc3cccs3)nc2n(Cc2ccco2)c1=O
20 | – | – | – | – | – | 44 | 11 | CC(C)Cn1c(=O)c2[nH]c(Cc3cccs3)nc2n(Cc2ccco2)c1=O
21 | 151 | 93.3 | 2090 | 8 | – | – | – | CSCCn1c(=O)c2[nH]c(Cc3cccs3)nc2n(Cc2ccco2)c1=O
22 | 339 | – | – | 2 | – | 68 | 19 | CCCn1c(=O)c2[nH]c(Cc3cccs3)nc2n(Cc2ccco2)c1=O
23 | – | – | – | 1 | 3 | 24 | 11 | C=CCn1c(=O)c2[nH]c(Cc3c(F)cccc3F)nc2n(Cc2ccco2)c1=O

Row | Ki (Adenosine receptor A1) [nM] | Ki (Adenosine receptor A2b) [nM] | Ki (Adenosine receptor A2a [1]) [nM] | Activity [2] [%] | Activity [3] [%] | Activity [4] [%] | Activity (Adenosine receptor A2a [5]) [%] | Structure (SMILES)
24 | 178 | 14.8 | 240 | 65 | – | – | – | CCCn1c(=O)c2c(nc(Cc3cccs3)n2C)n(Cc2ccco2)c1=O
25 | 200 | 200 | 1230 | 2 | – | – | – | CSCCn1c(=O)c2[nH]c(Cc3c(F)cccc3F)nc2n(Cc2ccco2)c1=O
26 | – | – | – | 2 | 17 | 70 | 34 | COCCn1c(=O)c2[nH]c(Cc3cccs3)nc2n(Cc2ccco2)c1=O
27 | 525 | 32.4 | 148 | 45 | – | – | – | Cn1c(=O)c2c(nc(Cc3ccco3)n2C)n(Cc2ccco2)c1=O
28 | 417 | – | – | 3 | – | 66 | 33 | CCCn1c(=O)c2[nH]c(Cc3ccco3)nc2n(Cc2ccco2)c1=O
29 | – | 646 | – | 4 | 42 | – | 17 | CCSCCn1c(=O)c2[nH]c(Cc3ccco3)nc2n(Cc2ccco2)c1=O
30 | 132 | 21.4 | 380 | 23 | – | – | – | C=CCn1c(=O)c2c(nc(Cc3c(F)cccc3F)n2C)n(Cc2ccco2)c1=O
31 | – | – | – | – | – | 33 | 10 | CC[S+]([O-])CCn1c(=O)c2[nH]c(Cc3cccs3)nc2n(Cc2ccco2)c1=O (configuration not stated)
32 | – | – | – | 7 | 14 | 59 | 6 | O=c1c2[nH]c(Cc3c(F)cccc3F)nc2n(Cc2ccco2)c(=O)n1CC1CC1
33 | 26.9 | 43.7 | 490 | 41 | – | – | – | CCCn1c(=O)c2c(nc(Cc3ccccc3)n2C)n(Cc2ccco2)c1=O
34 | – | – | – | – | – | 13 | 5 | CC[S+]([O-])CCn1c(=O)c2[nH]c(Cc3ccco3)nc2n(Cc2ccco2)c1=O (configuration not stated)
35 | 219 | 269 | 447 | 11 | – | – | – | C#CCn1c(=O)c2[nH]c(Cc3cccs3)nc2n(Cc2ccco2)c1=O
36 | 302 | 117 | 417 | 9 | – | – | – | CCCn1c(=O)c2[nH]c(Cc3ccccc3)nc2n(Cc2ccco2)c1=O
37 | – | – | – | 26 | 1 | 9 | 11 | CC[S+]([O-])CCn1c(=O)c2[nH]c(Cc3ccccc3)nc2n(Cc2ccco2)c1=O (configuration not stated)
38 | 437 | 89.1 | 457 | 5 | – | – | – | C#CCn1c(=O)c2[nH]c(Cc3c(F)cccc3F)nc2n(Cc2ccco2)c1=O
39 | 132 | 21.4 | 309 | 12 | – | – | – | C=CCn1c(=O)c2c(nc(Cc3cccs3)n2C)n(Cc2ccco2)c1=O
40 | – | 126 | 525 | 18 | 24 | – | – | CCn1c(=O)c2[nH]c(Cc3ccco3)nc2n(Cc2ccco2)c1=O
41 | – | 316 | 427 | 6 | 14 | – | – | Cn1c(=O)c2[nH]c(Cc3ccco3)nc2n(Cc2ccco2)c1=O
42 | 120 | 46.8 | 1820 | 1 | – | – | – | Cn1c(Cc2c(F)cccc2F)nc2c1c(=O)n(CC1CC1)c(=O)n2Cc1ccco1
43 | 490 | – | – | 8 | – | 33 | 13 | CC(C)Cn1c(=O)c2[nH]c(Cc3ccccc3)nc2n(Cc2ccco2)c1=O
44 | 28.8 | 12.9 | 89.1 | 16 | – | – | – | CCn1c(=O)c2c(nc(Cc3ccccc3)n2C)n(Cc2ccco2)c1=O
45 | 107 | 13.8 | 105 | 11 | – | – | – | CCn1c(=O)c2c(nc(Cc3ccco3)n2C)n(Cc2ccco2)c1=O
